Bioassay records (PubChem)
Bcl-W Bim block: inhibitors of Bim-Bcl-W interaction, human. Q92843. bead-based flow cytometry, Bim peptide-Bcl-W binding. inhibition, % at 10 µM. 190,000 tested, 0.02% active. AID 952;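 also: 0% = bound tracer without compound and 100% = peptide blocker; higher means less fluorescent Bim peptide bound to Bcl-W beads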
Target sequence (Q92843 whole entry, looked up): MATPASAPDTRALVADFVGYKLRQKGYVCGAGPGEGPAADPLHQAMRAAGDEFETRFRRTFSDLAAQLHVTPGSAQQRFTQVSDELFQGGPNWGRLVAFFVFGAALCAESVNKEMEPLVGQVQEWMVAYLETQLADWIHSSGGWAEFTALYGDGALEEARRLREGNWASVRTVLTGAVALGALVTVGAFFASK
Bim-Bcl-2: disrupts Bim peptide binding to human Bcl-2; P10415; Bead-based flow cytometry, Bim peptide-Bcl-2 binding; inhibition, % at 10 µM; 190,000 tested, 0.06% active; in the data active = inhibition above about 40%;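 also: 0% = no compound wells with probe peptide and 100% = reference peptide inhibitor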
Rad51 HR inh: Rad51 (human) homologous recombination inhibition. Q06609. hRad51 DNA strand exchange, fluorescence dequenching. inhibition, % at 10 µM. 200,000 tested, 0.085% active. AID 1385;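 active = inhibition above 40% at the single screening dose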;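 also: 0% = DMSO control wells and 100% = blanks with heterologous ssDNA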
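Material: hRad51 filaments on single-stranded DNA; Reagent: Donor/quencher-labelled 47-bp dsDNA substrate; Compound: 10 µM final, single point; Schedule: 37 °C 15-min filament assembly, 30-min compound preincubation, 15-min exchange; Technique: FRET fluorescence, excitation 485 nm, emission 520 nm; Benchmarks: control wells and blank wells on each plate.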
Bfl-1 Bim block: human Bim-Bfl-1 interaction inhibition. Q16548. 190,000 tested, 0.12% active. Bead-based flow cytometry, Bim-Bfl-1 binding inhibition. inhibition, % at 10 µM;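 also: 0% = wells without compound plus tracer and 100% = blocker peptide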
Bim-Bcl-B: human Bim-Bcl-B interaction inhibition; inhibition, % at 10 µM; AID 951; Q9HD36; 190,000 tested, 0.073% active; bead-based flow cytometry, Bim peptide-Bcl-B binding;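 also: 0% = tracer peptide without compound and 100% = reference inhibitor peptide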
Bcl-XL Bim block: disrupts Bim peptide binding to human Bcl-XL; bead flow cytometry, fluorescence; AID 1007; 190,000 tested, 0.04% active; inhibition, % at 10 µM; Q07817
Bim-Bcl-XL DR: confirmation of regulators of human Bim-Bcl-XL interaction; shares compounds with Bfl-1 Bim block; bead-based flow cytometry, Bim-Bcl-XL binding; inhibition of binding at 100 µM; 40 tested, under 10 active; call rule not given here
* = called active by the depositor; · = no result given. This is a sample that favours compounds with a hit; in the whole collection about 0.23% have one here. Rule as the data show it, unless noted: active = inhibition above about 40%.

SMILES | Bcl-W Bim block | Bim-Bcl-2 | Rad51 HR inh | Bfl-1 Bim block | Bim-Bcl-B | Bcl-XL Bim block | Bim-Bcl-XL DR
CC(=O)OCCCNc1cc(Sc2nc3ccccc3s2)c2nonc2c1[N+](=O)[O-] | 11.0 | 2.0 | -2.5 | 48.0* | -4.0 | 3.0 | 4.68
CNC(CC(=O)c1ccc([N+](=O)[O-])cc1)C(Cl)(Cl)Cl (stereo unspecified) | 3.0 | 11.0 | 6.6 | 55.0* | 4.0 | 2.0 | 2.35
COc1ccccc1-n1c(-c2ccccc2)c[nH]c1=S | 3.0 | 3.0 | -2.1 | 22.0 | -20.0 | -2.0 | 2.08
O=C(NC1CCCCC1)Sc1ccc(Cl)cc1 | -3.0 | -3.0 | 4.9 | -10.0 | -4.0 | -5.0 | ·
O=C1c2ccccc2C(=O)N1CN(C(=O)COc1ccc(Cl)cc1Cl)c1cccc(F)c1 | 2.0 | 0.0 | 2.9 | -5.0 | 16.0 | -2.0 | -1.37
O=C(COc1ccc(F)cc1Br)NCc1ccccn1 | 0.0 | 4.0 | -10.6 | -1.0 | -1.0 | -1.0 | ·
CCOC(=O)N1CCC(Nc2c(NCCCN3CCN(C4CCCCC4)CC3)c(=O)c2=O)CC1 | -2.0 | -4.0 | -0.3 | -7.0 | -4.0 | -3.0 | ·
Cc1ccc(-c2cc(C(=O)Nc3nccs3)c3ccccc3n2)o1 | 4.0 | 11.0 | -55.9 | 37.0 | -3.0 | 0.0 | -0.506
O=C(Nc1nnc(COc2ccc(Cl)cc2)s1)c1ccco1 | -9.0 | -2.0 | 4.7 | 23.0 | -43.0 | -15.0 | -5.02
CC(=O)OCCNc1cc(SCc2ccco2)c2nonc2c1[N+](=O)[O-] | 2.0 | -1.0 | · | 13.0 | -11.0 | -5.0 | ·
COc1ccccc1NC(=O)CN(Cc1ccco1)C(=O)c1cc2ccccc2o1 | -1.0 | -2.0 | -1.2 | -8.0 | -2.0 | 0.0 | ·
COc1ccc(N2CCN(C(=O)c3cn(C4CCCC4)c(=O)c4c3c3ccccc3n4C)CC2)cc1 | 2.0 | -6.0 | · | -8.0 | -6.0 | -12.0 | ·
COC(=O)c1ccccc1NC(=O)CN1CCN(c2ccccn2)CC1 | -1.0 | -7.0 | 34.6 | -4.0 | -1.0 | -3.0 | ·
